Laboratory results: ChEMBL document CHEMBL1124369, “Pyrido[3,4-e]-1,2,4-triazines and related heterocycles as potential antifungal agents” (1989)
Converted amounts (≈) assume the structure as drawn.

Tests used:
[1] = system: Diutina rugosa; test: Antifungal activity against Candida rugosa; type: functional
Method in brief: (§1)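 Agar dilution MIC. Twofold serial drug dilutions in yeast nitrogen base medium with 1% dextrose, 0.15% asparagine and 1.5% agar. Agar surfaces inoculated using a Steers multiple inocula replicator, then incubated at 35 °C for 24-48 h. MIC was recorded as the lowest concentration inhibiting visible growth. Amphotericin B, miconazole and nystatin served as controls.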

[2] = system: Aspergillus niger; test: Antifungal activity against Aspergillus niger; Range is 16-32; type: functional; method in brief: as §1
[3] = system: Kluyveromyces marxianus; test: Antifungal activity against Candida pseudotropicalis; type: functional; method in brief: as §1
[4] = system: Candida albicans; test: Antifungal activity against Candida stellatoidea; type: functional; method in brief: as §1
[5] = system: Mucor fragilis; test: Antifungal activity against Mucor fragilis; type: functional; method in brief: as §1
[6] = system: Candida tropicalis; test: Antifungal activity against Candida tropicalis; Range is 4-16; type: functional; method in brief: as §1
[7] = system: Candida parapsilosis; test: Antifungal activity against Candida parapsilosis; type: functional; settings: Lodderomyces parapsilosis; method in brief: as §1
[8] = system: Candida albicans; test: Antifungal activity against Candida albicans; Range is 8-16; type: functional; method in brief: as §1
[9] = system: Trichophyton benhamiae; test: Antifungal activity against Trichophyton mentagrophytes; type: functional, trychophyton mentagrophytes; method in brief: as §1
[10] = system: Trichophyton rubrum; test: Antifungal activity against Trichophyton rubrum; Range is 1-2; type: functional; method in brief: as §1
[11] = system: Candida tropicalis; test: Antifungal activity against Candida tropicalis; Range is 32-64; type: functional; method in brief: as §1
[12] = system: Aspergillus niger; test: Antifungal activity against Aspergillus niger; Range is 32-64; type: functional; method in brief: as §1
[13] = system: Candida albicans; test: Antifungal activity against Candida albicans; Range is 16-64; type: functional; method in brief: as §1
[14] = system: Trichophyton rubrum; test: Antifungal activity against Trichophyton rubrum; Range is 4-16; type: functional; method in brief: as §1
[15] = system: Trichophyton benhamiae; test: Antifungal activity against Trichophyton mentagrophytes; Range is 4-8; type: functional, trychophyton mentagrophytes; method in brief: as §1
[16] = system: Candida albicans; test: Antifungal activity against Candida albicans; type: functional; method in brief: as §1
[17] = system: Kluyveromyces marxianus; test: Antifungal activity against Candida pseudotropicalis; Range is 4-8; type: functional; method in brief: as §1
[18] = system: Aspergillus niger; test: Antifungal activity against Aspergillus niger; type: functional; method in brief: as §1
[19] = system: Trichophyton rubrum; test: Antifungal activity against Trichophyton rubrum; Range is 2-4; type: functional; method in brief: as §1
[20] = system: Candida tropicalis; test: Antifungal activity against Candida tropicalis; Range is 8-32; type: functional; method in brief: as §1
[21] = system: Candida tropicalis; test: Antifungal activity against Candida tropicalis; type: functional; method in brief: as §1
[22] = system: Aspergillus niger; test: Antifungal activity against Aspergillus niger; Range is 8-16; type: functional; method in brief: as §1
[23] = system: Trichophyton rubrum; test: Antifungal activity against Trichophyton rubrum; Range is 4-8; type: functional; method in brief: as §1
[24] = system: Trichophyton benhamiae; test: Antifungal activity against Trichophyton mentagrophytes; Range is 32-128; type: functional, trychophyton mentagrophytes; method in brief: as §1
[25] = system: Candida albicans; test: Antifungal activity against Candida albicans; Range is 32-64; type: functional; method in brief: as §1
[26] = system: Trichophyton rubrum; test: Antifungal activity against Trichophyton rubrum; Range is 64-128; type: functional
[27] = system: Aspergillus niger; test: Antifungal activity against Aspergillus niger; Range is 64-128; type: functional; method in brief: as §1
[28] = system: Aspergillus niger; test: Antifungal activity against Aspergillus niger; Range is 32-128; type: functional; method in brief: as §1
[29] = system: Trichophyton benhamiae; test: Antifungal activity against Trichophyton mentagrophytes; Range is 32-64; type: functional, trychophyton mentagrophytes; method in brief: as §1
[30] = system: Trichophyton rubrum; test: Antifungal activity against Trichophyton rubrum; Range is 16-32; type: functional; method in brief: as §1
[31] = system: Trichophyton rubrum; test: Antifungal activity against Trichophyton rubrum; type: functional; method in brief: as §1
[32] = system: Trichophyton benhamiae; test: Antifungal activity against Trichophyton mentagrophytes; Range is 8-32; type: functional, trychophyton mentagrophytes; method in brief: as §1
[33] = system: Candida albicans; test: Antifungal activity against Candida albicans; Range is 16-32; type: functional; method in brief: as §1
[34] = system: Candida tropicalis; test: Antifungal activity against Candida tropicalis; Range is 16-32; type: functional; method in brief: as §1

Row | MIC [1] [µg/mL] | MIC [3] [µg/mL] | MIC [4] [µg/mL] | MIC [5] [µg/mL] | MIC [7] [µg/mL] | MIC [9] [µg/mL] | MIC [16] [µg/mL] | MIC [18] [µg/mL] | MIC [21] [µg/mL] | Structure (SMILES) | other results
1 | 16 (≈ 76.5 µM) | 4 (≈ 19.1 µM) | 32 (≈ 153 µM) | > 128 | 16 (≈ 76.5 µM) | 4 (≈ 19.1 µM) | – | – | – | c1cncc(-c2nnc3ccncc3n2)c1 | MIC [2]: 16 µg/mL (≈ 76.5 µM); MIC [6]: 4 µg/mL (≈ 19.1 µM); MIC [8]: 8 µg/mL (≈ 38.2 µM); MIC [10]: 1 µg/mL (≈ 4.78 µM)
2 | 32 (≈ 149 µM) | 32 (≈ 149 µM) | 32 (≈ 149 µM) | 64 (≈ 299 µM) | 64 (≈ 299 µM) | 16 (≈ 74.7 µM) | – | – | – | c1cc2nnc(C3CCCCC3)nc2cn1 | MIC [11]: 32 µg/mL (≈ 149 µM); MIC [12]: 32 µg/mL (≈ 149 µM); MIC [13]: 16 µg/mL (≈ 74.7 µM); MIC [14]: 4 µg/mL (≈ 18.7 µM)
3 | > 128 | – | 128 (≈ 549 µM) | 128 (≈ 549 µM) | 64 (≈ 274 µM) | – | 64 (≈ 274 µM) | 128 (≈ 549 µM) | – | N#Cc1ccc(-c2nnc3ccncc3n2)cc1 | MIC [15]: 4 µg/mL (≈ 17.2 µM); MIC [17]: 4 µg/mL (≈ 17.2 µM); MIC [19]: 2 µg/mL (≈ 8.58 µM); MIC [20]: 8 µg/mL (≈ 34.3 µM)
4 | – | 8 (≈ 43.9 µM) | – | – | 16 (≈ 87.8 µM) | 4 (≈ 22 µM) | – | – | 16 (≈ 87.8 µM) | c1ccc2c(c1)ncc1ncnnc12 [STRINOLINE] | MIC [22]: 8 µg/mL (≈ 43.9 µM); MIC [8]: 8 µg/mL (≈ 43.9 µM); MIC [23]: 4 µg/mL (≈ 22 µM)
5 | 32 (≈ 135 µM) | 32 (≈ 135 µM) | 32 (≈ 135 µM) | > 128 | – | – | – | – | 128 (≈ 539 µM) | Cc1cc2nnc(-c3ccncc3)nc2c(C)n1 | MIC [24]: 32 µg/mL (≈ 135 µM); MIC [25]: 32 µg/mL (≈ 135 µM); MIC [26]: 64 µg/mL (≈ 270 µM); MIC [27]: 64 µg/mL (≈ 270 µM)
6 | – | 32 (≈ 127 µM) | – | – | 64 (≈ 255 µM) | 8 (≈ 31.8 µM) | 64 (≈ 255 µM) | – | 64 (≈ 255 µM) | CN(C)c1ccc(-c2nnc3ccncc3n2)cc1 | MIC [19]: 2 µg/mL (≈ 7.96 µM); MIC [28]: 32 µg/mL (≈ 127 µM)
7 | – | 64 (≈ 340 µM) | – | – | 64 (≈ 340 µM) | – | 64 (≈ 340 µM) | 64 (≈ 340 µM) | 64 (≈ 340 µM) | CC(C)(C)c1nnc2ccncc2n1 | MIC [29]: 32 µg/mL (≈ 170 µM); MIC [30]: 16 µg/mL (≈ 85 µM)
8 | – | 8 (≈ 54.7 µM) | – | – | 64 (≈ 438 µM) | – | – | 32 (≈ 219 µM) | – | Cc1nccc2nncnc12 | MIC [31]: 4 µg/mL (≈ 27.4 µM); MIC [32]: 8 µg/mL (≈ 54.7 µM); MIC [33]: 16 µg/mL (≈ 109 µM); MIC [34]: 16 µg/mL (≈ 109 µM)
